Series [1] relates to Mus musculus. The series can be described thus: Effect on liver weight adjusted by body weight gain in normal chow diet fed C57BL/6J mouse at 40 mg/kg, ip administered every 2 days for 11 weeks. The series is classed as ADME, organism-based. Conditions: in vivo. Put shortly:
(§1)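 Male mice, 8 weeks old, kept on normal chow throughout and dosed i.p. every 2 days in corn oil vehicle for 11 weeks. Body weight gain, liver/body weight ratio, and liver mRNA of the indicated genes were measured at sacrifice; mean ± SEM, n = 5 per group where stated.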

A short description of series [2]: Inhibition of Wnt/beta-catenin signaling (unknown origin) expressed in HEK293 cells harboring GSK3B siRNA after 24 hrs by luciferase reporter gene assay. The series is classed as cell-based. Particulars: Homo sapiens, HEK293, 24 h. In general terms: A reporter such as luciferase makes a cellular process visible.
Series [3] deals with Mus musculus. The series can be described thus: Decrease in hepatic ACOT4 mRNA level in high fat diet fed C57BL/6J mouse at 40 mg/kg, ip administered every 2 days for 11 weeks by qPCR analysis. The series is classed as functional, organism-based. In short, it runs like this: (§2)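 Male mice, 8 weeks old, fed a 45% kcal fat diet for 6 weeks, then dosed i.p. every 2 days in corn oil vehicle for 11 weeks. Liver mRNA of the indicated genes was quantified at sacrifice; mean ± SEM, n = 5 per group.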
For orientation: Quantitative PCR measures a nucleic acid by following its amplification.

Series [4] has as its system Mus musculus. The series can be described thus: Effect on hepatic SCD1 mRNA level in normal chow diet fed C57BL/6J mouse at 40 mg/kg, ip administered every 2 days for 11 weeks by qPCR analysis. The format is ADME, organism-based. Conditions: in vivo. Put shortly: as §1
Series [5] can be described thus: Toxicity in high fat diet fed C57BL/6J mouse assessed as serum alkaline phosphatase level at 40 mg/kg, ip administered every 2 days for 11 weeks (reference value: 58.3 +/- 3.8 U/L). The format is organism-based. Particulars: in vivo.
Series [6] deals with Mus musculus. The series can be described thus: Decrease in hepatic triglyceride content in high fat diet fed C57BL/6J mouse at 40 mg/kg, ip administered every 2 days for 11 weeks. The format is functional, organism-based. Put shortly: (§3)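 Male mice, 8 weeks old, 24–27 g, given a 45% kcal fat diet for 6 weeks, then dosed i.p. every 2 days in corn oil vehicle with the diet continued. Sacrifice was about 24 h after the last dose. Liver was examined by H&E. Liver and serum triglyceride were measured by kit. Serum chemistry was included, and liver/body weight ratio was calculated.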

The subject of series [7] is Mus musculus. The series can be described thus: Effect on hepatic Glp1 mRNA level in normal chow diet fed C57BL/6J mouse at 40 mg/kg, ip administered every 2 days for 11 weeks by qPCR analysis. Conditions: in vivo. The series is classed as ADME, organism-based. Put shortly: as §1
Series [8] relates to Mus musculus. The series can be described thus: Decrease in liver weight adjusted by body weight gain in high fat diet fed C57BL/6J mouse at 40 mg/kg, ip administered every 2 days for 11 weeks. The format is functional, organism-based. In short, it runs like this:
as §3

A short description of series [9]: Toxicity in high fat diet fed C57BL/6J mouse assessed as serum AST level at 40 mg/kg, ip administered every 2 days for 11 weeks (reference value: 131 +/- 15.6 U/L). The series is classed as organism-based. Conditions: in vivo.
A short description of series [10]: Toxicity in normal chow diet fed C57BL/6J mouse assessed as serum AST level at 40 mg/kg, ip administered every 2 days for 11 weeks (reference value: 119 +/- 28.3 U/L). Conditions: in vivo. The series is classed as organism-based.
Series [11] in a line: Toxicity in high fat diet fed C57BL/6J mouse assessed as serum cholesterol level at 40 mg/kg, ip administered every 2 days for 11 weeks (reference value: 316 +/- 25 mg/dl). The format is organism-based. Conditions: in vivo.
For series [12], the system named is Mus musculus. The series can be described thus: Effect on hepatic ACC1 mRNA level in normal chow diet fed C57BL/6J mouse at 40 mg/kg, ip administered every 2 days for 11 weeks by qPCR analysis. The format is ADME, organism-based. Particulars: in vivo. Put shortly: as §1
Series [13] deals with Mus musculus. The series can be described thus: Decrease in body weight gain in high fat diet fed C57BL/6J mouse at 40 mg/kg, ip administered every 2 days for 11 weeks. The series is classed as functional, organism-based. Put shortly:
as §3

Series [14] is filed under the species Mus musculus. The series can be described thus: Inhibition of Wnt/beta-catenin/Axin signaling in mouse hepatocytes assessed as decrease in ACOT4 mRNA level at 5 uM by qPCR analysis. The format is cell-based. In short, it runs like this:
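Normal mouse hepatocytes were treated with 5 μM compound, and lipogenic and gluconeogenic gene mRNA was measured by qPCR; mean ± S.D. of triplicates.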

The target in series [15] is Casein kinase I isoform alpha (Homo sapiens) (UniProt P48729). The series can be described thus: Binding affinity to CK1alpha (unknown origin) by SPR analysis. (SPR reads the build-up and loss of mass on a sensor chip optically.)
A short description of series [16]: Toxicity in normal chow diet fed C57BL/6J mouse assessed as serum creatinine level at 40 mg/kg, ip administered every 2 days for 11 weeks by Jaffe's reaction analysis (reference value: 0.2 +/- 0.01 mg/dl). The format is organism-based. Particulars: in vivo.
The nature of series [17]: Toxicity in normal chow diet fed C57BL/6J mouse assessed as serum alkaline phosphatase level at 40 mg/kg, ip administered every 2 days for 11 weeks (reference value: 66.5 +/- 1.8 U/L). The series is classed as organism-based. Conditions: in vivo.
For series [18], the system named is Mus musculus. The series can be described thus: Decrease in hepatic ACAT2 mRNA level in high fat diet fed C57BL/6J mouse at 40 mg/kg, ip administered every 2 days for 11 weeks by qPCR analysis. The format is functional, organism-based. In short, it runs like this:
as §2

A short description of series [19]: Inhibition of LiCl activated Wnt/beta-catenin signaling (unknown origin) expressed in HEK293 cells harboring TCF/LEF-responsive luciferase preincubated with cells followed by LiCl addition and measured after 24 hrs by luciferase reporter gene assay. The series is classed as cell-based. Conditions: Homo sapiens. Put shortly:
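HEK293 cells carrying the TCF/LEF TOPFlash firefly luciferase reporter were stimulated with LiCl and treated with compound for 24 h. Luminescence was read, and IC50 was fitted from concentration–response data; mean ± S.D., n = 4.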

Series [20] concerns Mus musculus. The series can be described thus: Effect on hepatic […] mRNA level in normal chow diet fed C57BL/6J mouse at 40 mg/kg, ip administered every 2 days for 11 weeks by qPCR analysis. The series is classed as ADME, organism-based. Particulars: in vivo. Put shortly:
as §1

In series [21] the test system is Mus musculus. The series can be described thus: Decrease in hepatic G6pase mRNA level in high fat diet fed C57BL/6J mouse at 40 mg/kg, ip administered every 2 days for 11 weeks by qPCR analysis. The format is functional, organism-based. In short, it runs like this: as §2
Series [22] deals with Mus musculus. The series can be described thus: Decrease in hepatic GCK mRNA level in high fat diet fed C57BL/6J mouse at 40 mg/kg, ip administered every 2 days for 11 weeks by qPCR analysis. The format is functional, organism-based. In short, it runs like this: as §2

pIC50: −log10 of the molar value. The source made the active and inactive calls. No cut-off for these calls is given here.

Casein kinase I isoform alpha (Homo sapiens), sequence (P48729 2-337 limits assumed): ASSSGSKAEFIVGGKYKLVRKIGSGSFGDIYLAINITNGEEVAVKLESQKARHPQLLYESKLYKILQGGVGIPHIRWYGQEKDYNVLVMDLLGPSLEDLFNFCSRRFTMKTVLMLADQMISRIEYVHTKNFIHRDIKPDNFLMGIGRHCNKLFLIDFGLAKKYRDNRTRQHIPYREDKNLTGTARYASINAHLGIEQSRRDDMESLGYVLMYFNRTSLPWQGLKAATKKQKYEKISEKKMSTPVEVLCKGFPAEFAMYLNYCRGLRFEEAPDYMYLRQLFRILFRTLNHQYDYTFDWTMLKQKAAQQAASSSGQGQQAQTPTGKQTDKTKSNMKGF

For the compound `Cc1ccccc1-n1nnc(C(=O)Nc2ccc3ccccc3n2)c1C`, the Activity result was “Non-Toxic” in the series on Mus musculus [1]; “Non-Toxic” in the series with Mus musculus [4]; 51 U/L in series [5]; “Non-Toxic” in the series with Mus musculus [7]; 94.8 U/L in [9]; 74.5 U/L in series [10]. Moreover, the Activity was 223 mg/dL in series [11]; “Non-Toxic” with Mus musculus [12]; 0.2 mg/dL in series [16]; 57.5 U/L in series [17]; “Non-Toxic” in the series on Mus musculus [20]. For the same compound, the negative-log IC50 (pIC50) is 7.47 in [2] and 8.22 in [19]. In addition, the outcome in the series on Mus musculus [3], in the series with Mus musculus [6], with Mus musculus [8], in the series on Mus musculus [13], in the series with Mus musculus [18] and with Mus musculus [21] was Active. Moreover, the outcome with Mus musculus [22] was Active. Also, the inhibition result in the series filed under Mus musculus [14] is “Active”. Further, in series [15], the result was inactive.

One may read the pIC50 as the IC50 on a negative log10 scale, so that one unit is a factor of ten. Read a low pIC50 as a high IC50.

Values taken from ChEMBL document CHEMBL4371095, “Triazole-Based Inhibitors of the Wnt/β-Catenin Signaling Pathway Improve Glucose and Lipid Metabolisms in Diet-Induced Obese Mice” (J Med Chem, 2019).
